An excerpt weighted towards active compounds, which were near 2.9% of everything screened.
PGC1a acetyl inh = PGC1a acetylation modulation, inhibitor mode | 350,000 tested, 0.17% active | inhibition, % at 15.6 µM | AID 651687 | U2OS PGC1a acetylation, AlphaScreen anti-acetyl-lysine; with virally co-expressed GCN5 acetyltransferase;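 active means every replicate shows inhibition of at least 40%; inconclusive means mean inhibition at least 40% but some replicate below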;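 further: 0% = neutral control wells and 100% = positive control wells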
S100A4 MyoIIA = S100A4-myosin IIA interaction inhibition; S100A4/TAMRA-MyoIIA peptide fluorescence polarization; P26447; inhibition, % at 10.7 µM; 360,000 tested, 0.14% active;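 active means mean inhibition of at least 70% across replicates, with every replicate also reaching that level; inconclusive means mean inhibition reaches 70% but some replicates fall short; inactive means mean inhibition below 70%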
Target sequence (P26447 whole entry, looked up): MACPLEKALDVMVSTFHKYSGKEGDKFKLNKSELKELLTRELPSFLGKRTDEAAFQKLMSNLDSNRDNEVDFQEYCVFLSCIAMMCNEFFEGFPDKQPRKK
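Material: S100A4 monomer (human). Medium: Calcium-containing HEPES buffer, pH 7.2. Probe or stimulus: labelled myosin peptide probe, 5 nM. Compound dosing: one concentration per compound. Timing: polarization read 5 min after assay mix addition, stable 5–60 min. Benchmarks: DMSO as neutral control, TFP as positive control.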
SIRT5 inh = sirtuin-5 (human) deacylase inhibition | Purified SirT5, succinyl-peptide AMC, trypsin-coupled fluorescence | 330,000 tested, 1.1% active | Q9NXA8 | inhibition, % at 15 µM; in the data active means inhibition above about 15%; inconclusive means no clear call, values can overlap the other calls
Target sequence (Q9NXA8 whole entry, looked up): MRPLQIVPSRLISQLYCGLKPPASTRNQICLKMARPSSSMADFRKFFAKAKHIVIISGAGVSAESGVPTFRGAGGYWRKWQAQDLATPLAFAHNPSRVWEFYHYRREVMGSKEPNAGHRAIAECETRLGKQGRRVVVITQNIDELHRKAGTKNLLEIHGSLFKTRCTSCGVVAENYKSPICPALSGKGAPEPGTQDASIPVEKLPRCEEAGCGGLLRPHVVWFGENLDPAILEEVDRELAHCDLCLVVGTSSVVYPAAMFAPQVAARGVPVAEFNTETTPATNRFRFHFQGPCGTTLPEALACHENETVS
DENV2 CPE rescue = DENV2-induced cell death inhibition; DENV2-infected cells, cytopathic effect rescue, plate reader; CPE inhibition, % at 9.99 µM; 350,000 tested, 1.7% active; AID 651640; in the data active means CPE inhibition above about 20%, passing the limit was not always enough; inconclusive means no clear call, values can overlap the other calls; tested in BHK-21 cells;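 further: 0% = median of neutral control wells and 100% = median of positive control wells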
Statin myotox sup = protects C2C12 myotubes from simvastatin toxicity; 330,000 tested, 0.78% active; AID 602340; ATP luminescence, 48 h; scaled: DMSO 0, geranylgeraniol control 100; rescue of ATP level, % at 7.49 µM;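 active means mean ATP rescue above about 67%, or every replicate alone reaching that limit, limit read from the data, passing the limit was not always enough; inconclusive means no clear call, values can overlap the other calls; inactive means mean under the limit and some replicate under it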;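 further: myotubes were challenged with 10 µM simvastatin during compound exposure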
Numbers without * were called inactive; ? = inconclusive; . = not tested or not shown; ! = not active in a repeat.

SMILES	PGC1a acetyl inh	S100A4 MyoIIA	SIRT5 inh	DENV2 CPE rescue	Statin myotox sup
O=C(CC1CC1)N1CC2(C1)[C@H](c1ccccc1)[C@@H](CO)N2C(=O)c1cccnc1	0	-4	-2	-5	.
C[C@@H]1CN([C@H](C)CO)C(=O)c2cc(NC(=O)c3ccncc3)ccc2O[C@@H]1CN(C)Cc1ccncc1	0	1	11	4	-5
C[C@H](CO)N1C[C@H](C)[C@H](CN(C)Cc2ccc(Cl)c(Cl)c2)Oc2ccc(NC(=O)c3ccncc3)cc2CC1=O	-4	6	6	-2	13
O=C1CCCC2=C1C(c1ccco1)Nc1ccc3ccccc3c12 (centres undefined)	5	.	.	.	95*
O=C1CCCC2=C1C(c1ccc(O)c(O)c1)Nc1ccc3ccccc3c12 (centres undefined)	-1	1	2	-4	.
N#C[C@@H]1[C@@H](c2ccc(-c3ccccc3)cc2)[C@H](CO)N1C(=O)Cc1ccccc1	18	?	2	?	6
CN1CCN(C(=O)C[C@H]2CC[C@@H]3[C@@H](COc4ccc(NC(=O)C5CCC5)cc4C(=O)N3C)O2)CC1	.	4	1	24*	.
CC(C)C12CN3CC(C(C)C)(CN(C1)C31C(=O)Nc3ccccc31)C2=O (centres undefined)	-5	-2	.	.	90*
CC(O)CNc1nc2sc3c(c2c(=O)n1Cc1ccco1)CCCCC3 (centres undefined)	-5	3	-4	29*	7
Cc1ccc(S(=O)(=O)Nc2ccc3c(c2)C(=O)N([C@H](C)CO)C[C@H](C)[C@@H](CN(C)S(=O)(=O)c2ccc(F)cc2)O3)cc1	6	9	4	7	1
O=C(Nc1ccc(-c2ccccc2)cc1)[C@@H]1[C@@H](CO)[C@@H]2Cn3c(cccc3=O)[C@H]1N2Cc1cccnc1	.	7	2	-4	-4
COc1ccc(C(CNS(=O)(=O)c2ccc(NC(C)=O)c(OC)c2)N2CCCC2)cc1 (centres undefined)	7	-1	1	36*	1
Cc1ccc(S(=O)(=O)N[C@@H]2CC[C@H](CCNC(=O)C3CCCC3)O[C@@H]2CO)cc1	-4	0	2	2	1
COc1ccccc1C(=O)N/C(=C/c1ccccc1)C(=O)NC(CCSC)C(=O)O (centres undefined)	-4	0	-2	.	-19
COc1ccc2c3c([nH]c2c1)[C@H](CO)N(C(=O)Nc1ccc(F)cc1)CC31CCN(S(=O)(=O)c2cccc(F)c2)CC1	.	-6	6	-2	.
CO[C@@H]1CN(C)C(=O)c2cc(NC(=O)CC(F)(F)F)ccc2OC[C@H](C)N(S(=O)(=O)c2cn(C)cn2)C[C@@H]1C	-11	27	16*	14	.
O=S(c1ccccc1O)S(=O)c1ccccc1O (centres undefined)	2	-7	26*	-5	-2
O=C1C(SC(F)(F)C(F)F)=C(C(F)(F)F)OC2C3C=CC(C3)C12 (centres undefined)	-2	.	.	.	107*
COCCCn1cnc2c(c1=O)c1nc3ccccc3nc1n2-c1ccccc1	0	.	.	.	127*
NC(=O)NC(=O)CSc1nc(-c2ccccc2)c(-c2ccccc2)n1CC1CCCO1 (centres undefined)	1	.	.	.	139*
COc1ccc(S(=O)(=O)Nc2cc(C(=O)NCCCOC(C)C)ccc2N2CCOCC2)cc1	.	1	-1	9	.
O=C1CSC2=NC3(CO)Oc4ccccc4[C@H]([C@H]3CO)N12	7	-1	0	27*	.
COc1cc(CNC(=O)Nc2nc(C(N)c3ccccc3)cs2)cc(OC)c1OC (centres undefined)	4	4	21*	7	8
COCC(=O)N(C)C[C@H]1Oc2ncc(C#Cc3cccnc3)cc2C(=O)N([C@@H](C)CO)C[C@H]1C	2	-39	-2	-5	-7
CN(C)CCN(Cc1ccccc1)C(c1ccnc2ccccc12)c1nnnn1-c1ccc2c(c1)OCCO2 (centres undefined)	.	-7	-7	1	.
SMILES	PGC1a acetyl inh	S100A4 MyoIIA	SIRT5 inh	DENV2 CPE rescue	Statin myotox sup
CC(=O)N1[C@H](C(=O)NC2CCCCC2)[C@@H](CO)[C@@H]2Cn3c(cccc3=O)[C@@H]21	-9	-22	-3	11	-3
CC(=O)N(C)C[C@@H]1Oc2ncc(C#Cc3ccccc3F)cc2C(=O)N([C@@H](C)CO)C[C@H]1C	5	4	-1	14	3
O=C(Nc1ccc(-c2ccccc2)cc1)[C@H]1[C@H](CO)[C@H]2Cn3c(cccc3=O)[C@@H]1N2Cc1ccccc1	.	-8	7	-16	24
Cc1noc(C)c1S(=O)(=O)Nc1ccc2c(c1)CC(=O)N([C@@H](C)CO)C[C@@H](C)[C@@H](CN(C)C(=O)Nc1ccc(F)cc1)O2	-2	19	-2	-13	41
C[C@@H]1CN([C@@H](C)CO)C(=O)c2cc(C#C[C@@H](C)O)cnc2O[C@H]1CN(C)CC1CCCC1	11	1	5	4	-14
O=C(NC[C@H]1CC[C@H]2[C@H](CN2S(=O)(=O)c2ccccc2[N+](=O)[O-])O1)Nc1ccccc1	0	10	0	-2	.
CC(C)c1ccccc1OCCCCN1CCCCC1	.	2	-2	30*	-7
C[C@H]1CN([C@@H](C)CO)C(=O)Cc2cc(NC(=O)Cc3cn(C)c4ccccc34)ccc2O[C@@H]1CN(C)C(=O)Nc1cccc2ccccc12	-3	9	2	21*	20
COc1cc(CCC(=O)Nc2cc(S(=O)(=O)N3CCOCC3)ccc2OC(C)C)cc(OC)c1OC	1	-1	-1	-2	1
C[C@H](CO)N1C[C@H](C)[C@H](CN(C)C(=O)NC2CCCCC2)Oc2ccc(NC(=O)C3CCCCC3)cc2CC1=O	1	-2	-2	2	9
O=C(CC(F)(F)F)N1C[C@@H]2[C@H](c3ccccc31)[C@@H](CO)N2C(=O)CN1CCOCC1	6	-32	-3	53*	19
COc1ccccc1-c1cc(C(=O)NC(C)c2ccccc2)no1 (centres undefined)	-2	.	.	.	44
C[C@@H]1CN([C@@H](C)CO)C(=O)c2ccccc2-c2ccccc2CO[C@H]1CN(C)C(=O)c1cc(Cl)cc(Cl)c1	-12	12	3	-6	.
Cc1cc(N2CCN(c3ccccc3)CC2)n2nnnc2n1	-2	.	.	.	149*
Cc1nc(N2CCN(c3ccccc3)CC2)[nH]c(=O)c1CCC(C)C	9	-5	-5	5	86*
O=C(c1cnccn1)N1CC[C@@H]2[C@@H](CO)Nc3ccc(-c4ccccc4F)cc3[C@@H]21	3	-5	1	114*	10
O=C(N[C@H]1CC[C@H](CC(=O)N2CCCCC2)O[C@@H]1CO)c1ccccn1	22	.	-2	28*	-4
COCC(=O)Nc1ccc2c(c1)OC[C@@H](C)N(C(=O)COC)C[C@@H](C)[C@H](OC)CN(C)C2=O	5	-51	.	53*	-3
